Reference: ChEMBL document CHEMBL3632459, “Synthesis and evaluation of aporphine analogs containing C1 allyl isosteres at the h5-HT(2A) receptor” (Bioorg Med Chem Lett, 2015)
pKi: −log10 of the molar value. One block for each molecule: values may come before it.

Tests used:
[1] = species: Homo sapiens; assay: Selectivity ratio of Ke(app) for adrenergic alpha1A receptor (unknown origin) to Ke(app) for human 5-HT2A receptor
Method in brief: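 Ratio of apparent Ke values from matched FLIPR calcium functional assays at human 5-HT2A and at α1A receptors. Compounds were screened at 10 μM. Ke was taken from the rightward EC50 shift of an 8-point half-log agonist curve (5-HT at 5-HT2A) with one antagonist concentration, Ke = [L]/(DR−1). Values are means of ≥2 triplicate experiments.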

[2] = target: 5-hydroxytryptamine receptor 1E (Homo sapiens, UniProt P28566); assay: Displacement of [3H]-5-HT from recombinant human 5-HT1E receptor after […] by Microbeta scintillation counting analysis
[3] = target: 5-hydroxytryptamine receptor 1B (Homo sapiens, UniProt P28222); assay: Displacement of [3H]-[…] from recombinant human 5-HT1B receptor after […] by Microbeta scintillation counting analysis
[4] = target: Muscarinic acetylcholine receptor M5 (Homo sapiens, UniProt P08912); assay: Displacement of [3H]-Tiotidine from recombinant human muscarinic M5 receptor after […] by Microbeta scintillation counting analysis
[5] = target: 5-hydroxytryptamine receptor 5A (Homo sapiens) (UniProt P47898); assay: Displacement of [3H]-LSD from recombinant human 5-HT5A receptor at 10 uM after […] by Microbeta scintillation counting analysis relative to control
[6] = target: Muscarinic acetylcholine receptor M1 (Homo sapiens) (UniProt P11229); assay: Displacement of [3H]-QNB from recombinant human muscarinic M1 receptor at 10 uM after […] by Microbeta scintillation counting analysis relative to control
[7] = target: Delta-type opioid receptor (Homo sapiens) (UniProt P41143); assay: Displacement of [3H]-DADLE from recombinant human delta opioid receptor at 10 uM after […] by Microbeta scintillation counting analysis relative to control
[8] = target: Sodium-dependent noradrenaline transporter (Homo sapiens) (UniProt P23975); assay: Displacement of [3H]-Nisoxetine from recombinant human NET at 10 uM after […] by Microbeta scintillation counting analysis relative to control
[9] = target: 5-hydroxytryptamine receptor 2B (Homo sapiens, UniProt P41595); assay: Displacement of [3H]-LSD from recombinant human 5-HT2B receptor after […] by Microbeta scintillation counting analysis
[10] = target: D(3) dopamine receptor (Homo sapiens, UniProt P35462); assay: Displacement of [3H]-N-methylspiperone from recombinant human dopamine D3 receptor after […] by Microbeta scintillation counting analysis
[11] = target: GABA-A receptor; agonist GABA site (Homo sapiens) (UniProt P14867+P47870+P28472+P48169+P34903+P18505+P47869+P31644+Q16445); assay: Displacement of [3H]-Muscimol from recombinant human GABAA receptor at 10 uM after […] by Microbeta scintillation counting analysis relative to control; format: protein-complex assay
[12] = target: 5-hydroxytryptamine receptor 1A (Homo sapiens) (UniProt P08908); assay: Displacement of [3H]-8-OH-DPAT from recombinant human 5-HT1A receptor at 10 uM after […] by Microbeta scintillation counting analysis relative to control
[13] = target: Alpha-1D adrenergic receptor (Homo sapiens) (UniProt P25100); assay: Inhibition of recombinant human adrenergic alpha1D receptor at 10 uM after […] by Microbeta scintillation counting analysis relative to control
[14] = target: Beta-2 adrenergic receptor (Homo sapiens) (UniProt P07550); assay: Displacement of [3H]-Iodopindolol from recombinant human adrenergic beta2 receptor at 10 uM after […] by Microbeta scintillation counting analysis relative to control
[15] = target: Histamine H2 receptor (Homo sapiens, UniProt P25021); assay: Displacement of [3H]-Tiotidine from recombinant human histamine H2 receptor after […] by Microbeta scintillation counting analysis
[16] = species: Rattus norvegicus; assay: Displacement of [3H]-Flunitrazepam from rat brain Benzodiazepine receptor at 10 uM after […] by Microbeta scintillation counting analysis relative to control
[17] = target: D(1B) dopamine receptor (Homo sapiens) (UniProt P21918); assay: Displacement of [3H]-[…] from recombinant human dopamine D5 receptor at 10 uM after […] by Microbeta scintillation counting analysis relative to control
[18] = target: Sigma 2 receptor; assay: Displacement of [3H]-DTG from recombinant human sigma-2 receptor after […] by Microbeta scintillation counting analysis
[19] = target: 5-hydroxytryptamine receptor 3A (Homo sapiens, UniProt P46098); assay: Displacement of [3H]-LY278584 from recombinant human 5-HT3 receptor after […] by Microbeta scintillation counting analysis
[20] = target: D(1A) dopamine receptor (Homo sapiens, UniProt P21728); assay: Displacement of [3H]-[…] from recombinant human dopamine D1 receptor after […] by Microbeta scintillation counting analysis
[21] = target: Muscarinic acetylcholine receptor M3 (Homo sapiens) (UniProt P20309); assay: Displacement of [3H]-QNB from recombinant human muscarinic M3 receptor at 10 uM after […] by Microbeta scintillation counting analysis relative to control
[22] = target: Alpha-2C adrenergic receptor (Homo sapiens, UniProt P18825); assay: Displacement of [3H]-Clonidine from recombinant human adrenergic alpha2C receptor after […] by Microbeta scintillation counting analysis
[23] = target: Histamine H4 receptor (Homo sapiens) (UniProt Q9H3N8); assay: Displacement of [3H]-Histamine from recombinant human histamine H4 receptor at 10 uM after […] by Microbeta scintillation counting analysis relative to control
[24] = target: Kappa-type opioid receptor (Homo sapiens) (UniProt P41145); assay: Displacement of [3H]-U69593 from recombinant human kappa opioid receptor at 10 uM after […] by Microbeta scintillation counting analysis relative to control
[25] = target: D(4) dopamine receptor (Homo sapiens) (UniProt P21917); assay: Displacement of [3H]-N-methylspiperone from recombinant human dopamine D4 receptor at 10 uM after […] by Microbeta scintillation counting analysis relative to control
[26] = target: Muscarinic acetylcholine receptor M4 (Homo sapiens) (UniProt P08173); assay: Displacement of [3H]-QNB from recombinant human muscarinic M4 receptor at 10 uM after […] by Microbeta scintillation counting analysis relative to control
[27] = target: D(2) dopamine receptor (Homo sapiens) (UniProt P14416); assay: Displacement of [3H]-N-methylspiperone from recombinant human dopamine D2 receptor at 10 uM after […] by Microbeta scintillation counting analysis relative to control
[28] = target: Beta-1 adrenergic receptor (Homo sapiens) (UniProt P08588); assay: Displacement of [3H]-Iodopindolol from recombinant human adrenergic beta1 receptor at 10 uM after […] by Microbeta scintillation counting analysis relative to control
[29] = target: Muscarinic acetylcholine receptor M2 (Homo sapiens) (UniProt P08172); assay: Displacement of [3H]-QNB from recombinant human muscarinic M2 receptor at 10 uM after […] by Microbeta scintillation counting analysis relative to control
[30] = target: Sodium-dependent serotonin transporter (Homo sapiens) (UniProt P31645); assay: Displacement of [3H]-Citalopram from recombinant human SERT at 10 uM after […] by Microbeta scintillation counting analysis relative to control
[31] = target: Beta-3 adrenergic receptor (Homo sapiens) (UniProt P13945); assay: Displacement of [3H]-Iodopindolol from recombinant human adrenergic beta3 receptor at 10 uM after […] by Microbeta scintillation counting analysis relative to control
[32] = target: Alpha-2B adrenergic receptor (Homo sapiens, UniProt P18089); assay: Displacement of [3H]-Clonidine from recombinant human adrenergic alpha2B receptor after […] by Microbeta scintillation counting analysis
[33] = target: Translocator protein (Homo sapiens, UniProt P30536); assay: Displacement of [3H]-PK11195 from recombinant human PBR after […] by Microbeta scintillation counting analysis
[34] = target: 5-hydroxytryptamine receptor 7 (Homo sapiens, UniProt P34969); assay: Displacement of [3H]-LSD from recombinant human 5-HT7 receptor after […] by Microbeta scintillation counting analysis
[35] = target: Alpha-1B adrenergic receptor (Homo sapiens) (UniProt P35368); assay: Displacement of [3H]-Prazosin from recombinant human adrenergic alpha1B receptor at 10 uM after […] by Microbeta scintillation counting analysis relative to control
[36] = target: Alpha-1A adrenergic receptor (Homo sapiens) (UniProt P35348); assay: Displacement of [3H]-Prazosin from recombinant human adrenergic alpha1A receptor at 10 uM after […] by Microbeta scintillation counting analysis relative to control
[37] = target: 5-hydroxytryptamine receptor 1D (Homo sapiens, UniProt P28221); assay: Displacement of [3H]-[…] from recombinant human 5-HT1D receptor after […] by Microbeta scintillation counting analysis
[38] = target: Mu-type opioid receptor (Homo sapiens) (UniProt P35372); assay: Displacement of [3H]-DAMGO from recombinant human mu opioid receptor at 10 uM after […] by Microbeta scintillation counting analysis relative to control
[39] = target: Histamine H3 receptor (Homo sapiens) (UniProt Q9Y5N1); assay: Displacement of [3H]-alpha-methylhistamine from recombinant human histamine H3 receptor at 10 uM after […] by Microbeta scintillation counting analysis relative to control
[40] = target: Histamine H1 receptor (Homo sapiens) (UniProt P35367); assay: Displacement of [3H]-Pyrilamine from recombinant human histamine H1 receptor at 10 uM after […] by Microbeta scintillation counting analysis relative to control

Chain of Muscarinic acetylcholine receptor M3 (Homo sapiens) (P20309 whole entry, looked up): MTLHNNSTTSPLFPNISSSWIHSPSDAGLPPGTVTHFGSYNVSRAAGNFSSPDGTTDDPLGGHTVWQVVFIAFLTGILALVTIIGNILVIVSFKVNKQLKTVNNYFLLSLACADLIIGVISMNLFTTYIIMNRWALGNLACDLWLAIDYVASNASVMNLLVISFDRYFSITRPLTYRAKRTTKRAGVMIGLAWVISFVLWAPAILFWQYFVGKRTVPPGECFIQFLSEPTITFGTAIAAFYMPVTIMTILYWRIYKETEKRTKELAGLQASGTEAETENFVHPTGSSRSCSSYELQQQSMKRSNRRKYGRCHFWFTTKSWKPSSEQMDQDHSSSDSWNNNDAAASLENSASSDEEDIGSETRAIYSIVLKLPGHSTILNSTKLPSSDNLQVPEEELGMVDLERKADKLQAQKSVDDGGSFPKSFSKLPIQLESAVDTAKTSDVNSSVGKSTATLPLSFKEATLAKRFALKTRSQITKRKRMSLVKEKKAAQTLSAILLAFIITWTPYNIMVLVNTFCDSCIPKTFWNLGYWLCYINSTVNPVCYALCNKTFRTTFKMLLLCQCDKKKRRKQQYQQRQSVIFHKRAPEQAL
Chain of D(2) dopamine receptor (Homo sapiens) (P14416 whole entry): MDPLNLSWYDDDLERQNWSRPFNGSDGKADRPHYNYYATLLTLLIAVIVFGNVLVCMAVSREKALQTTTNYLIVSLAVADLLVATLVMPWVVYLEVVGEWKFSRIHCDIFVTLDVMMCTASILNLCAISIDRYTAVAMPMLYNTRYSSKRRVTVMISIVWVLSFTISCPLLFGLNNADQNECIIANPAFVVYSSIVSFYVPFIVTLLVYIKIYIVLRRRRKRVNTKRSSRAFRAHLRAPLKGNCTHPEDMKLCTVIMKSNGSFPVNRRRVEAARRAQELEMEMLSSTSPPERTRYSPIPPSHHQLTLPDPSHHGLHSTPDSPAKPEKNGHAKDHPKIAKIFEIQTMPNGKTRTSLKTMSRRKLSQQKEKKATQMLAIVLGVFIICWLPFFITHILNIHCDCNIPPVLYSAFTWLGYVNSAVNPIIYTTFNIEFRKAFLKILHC
Chain of 5-hydroxytryptamine receptor 5A (Homo sapiens) (P47898 whole entry): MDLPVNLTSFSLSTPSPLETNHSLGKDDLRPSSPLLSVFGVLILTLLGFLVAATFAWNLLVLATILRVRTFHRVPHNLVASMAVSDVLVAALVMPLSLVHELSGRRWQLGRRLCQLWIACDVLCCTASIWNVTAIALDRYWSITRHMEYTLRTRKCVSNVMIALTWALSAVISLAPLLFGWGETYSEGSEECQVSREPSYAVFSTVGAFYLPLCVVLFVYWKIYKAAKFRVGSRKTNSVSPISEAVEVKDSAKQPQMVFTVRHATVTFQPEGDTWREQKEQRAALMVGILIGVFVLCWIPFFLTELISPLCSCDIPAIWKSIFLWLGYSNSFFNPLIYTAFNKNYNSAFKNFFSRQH
Chain of 5-hydroxytryptamine receptor 1B (P28222 whole entry): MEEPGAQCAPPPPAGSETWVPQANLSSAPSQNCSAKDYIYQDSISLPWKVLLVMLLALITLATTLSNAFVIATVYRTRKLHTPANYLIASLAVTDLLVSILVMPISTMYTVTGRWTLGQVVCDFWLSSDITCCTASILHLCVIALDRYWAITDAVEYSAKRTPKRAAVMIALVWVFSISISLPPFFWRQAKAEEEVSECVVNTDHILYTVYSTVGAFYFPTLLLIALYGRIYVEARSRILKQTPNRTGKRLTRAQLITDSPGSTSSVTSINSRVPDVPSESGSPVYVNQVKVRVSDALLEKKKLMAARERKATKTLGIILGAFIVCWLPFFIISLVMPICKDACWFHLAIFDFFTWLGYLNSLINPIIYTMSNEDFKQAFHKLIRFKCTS
Chain of D(1A) dopamine receptor (P21728 whole entry): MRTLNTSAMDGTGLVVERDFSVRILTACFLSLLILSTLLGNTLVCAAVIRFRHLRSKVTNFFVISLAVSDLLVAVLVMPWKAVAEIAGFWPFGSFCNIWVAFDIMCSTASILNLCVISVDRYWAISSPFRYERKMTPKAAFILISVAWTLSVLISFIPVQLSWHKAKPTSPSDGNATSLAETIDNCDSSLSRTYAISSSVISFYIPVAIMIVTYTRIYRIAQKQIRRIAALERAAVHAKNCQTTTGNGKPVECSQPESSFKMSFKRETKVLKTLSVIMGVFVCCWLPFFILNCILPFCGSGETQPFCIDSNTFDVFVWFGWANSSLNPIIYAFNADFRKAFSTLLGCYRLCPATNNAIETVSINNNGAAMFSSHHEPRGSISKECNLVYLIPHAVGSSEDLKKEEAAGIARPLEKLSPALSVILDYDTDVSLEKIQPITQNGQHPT
Chain of Alpha-1B adrenergic receptor (Homo sapiens) (P35368 whole entry): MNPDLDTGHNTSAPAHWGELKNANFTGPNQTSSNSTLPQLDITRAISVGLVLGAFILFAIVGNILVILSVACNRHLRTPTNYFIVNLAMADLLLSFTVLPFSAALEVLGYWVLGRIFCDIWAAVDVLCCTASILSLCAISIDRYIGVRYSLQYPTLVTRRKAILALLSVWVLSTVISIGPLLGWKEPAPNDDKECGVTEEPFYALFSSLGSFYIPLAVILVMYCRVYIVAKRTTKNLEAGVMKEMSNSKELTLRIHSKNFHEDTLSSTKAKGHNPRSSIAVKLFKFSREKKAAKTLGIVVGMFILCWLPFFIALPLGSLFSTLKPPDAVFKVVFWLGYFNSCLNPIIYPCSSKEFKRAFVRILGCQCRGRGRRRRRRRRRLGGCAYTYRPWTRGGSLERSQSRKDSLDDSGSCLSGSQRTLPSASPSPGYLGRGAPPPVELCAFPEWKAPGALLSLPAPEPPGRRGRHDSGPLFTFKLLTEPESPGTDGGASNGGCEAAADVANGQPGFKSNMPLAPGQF
Chain of Alpha-1A adrenergic receptor (Homo sapiens) (P35348 whole entry): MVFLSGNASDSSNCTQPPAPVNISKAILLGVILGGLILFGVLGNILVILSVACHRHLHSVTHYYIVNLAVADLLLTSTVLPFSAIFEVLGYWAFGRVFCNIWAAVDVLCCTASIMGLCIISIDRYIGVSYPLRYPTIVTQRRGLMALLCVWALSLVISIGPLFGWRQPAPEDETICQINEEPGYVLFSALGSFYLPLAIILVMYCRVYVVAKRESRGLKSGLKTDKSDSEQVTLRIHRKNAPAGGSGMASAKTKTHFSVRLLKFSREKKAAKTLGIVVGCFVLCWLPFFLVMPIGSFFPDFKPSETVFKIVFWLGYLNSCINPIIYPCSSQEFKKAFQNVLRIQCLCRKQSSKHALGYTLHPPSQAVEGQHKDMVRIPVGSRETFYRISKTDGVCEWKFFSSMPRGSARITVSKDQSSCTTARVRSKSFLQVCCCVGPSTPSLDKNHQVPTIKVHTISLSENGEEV
Chain of 5-hydroxytryptamine receptor 1A (Homo sapiens) (P08908 whole entry): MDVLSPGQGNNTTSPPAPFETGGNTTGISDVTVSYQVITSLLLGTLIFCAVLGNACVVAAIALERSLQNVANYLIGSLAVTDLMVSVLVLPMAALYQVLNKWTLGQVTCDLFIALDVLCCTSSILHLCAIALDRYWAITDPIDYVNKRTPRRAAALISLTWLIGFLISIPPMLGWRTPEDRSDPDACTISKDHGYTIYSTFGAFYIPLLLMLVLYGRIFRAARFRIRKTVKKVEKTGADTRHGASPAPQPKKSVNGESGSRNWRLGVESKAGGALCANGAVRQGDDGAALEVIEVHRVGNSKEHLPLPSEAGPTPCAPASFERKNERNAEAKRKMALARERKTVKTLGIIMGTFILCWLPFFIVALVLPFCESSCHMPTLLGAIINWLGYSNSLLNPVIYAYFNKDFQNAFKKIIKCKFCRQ
Chain of 5-hydroxytryptamine receptor 2B (P41595 whole entry): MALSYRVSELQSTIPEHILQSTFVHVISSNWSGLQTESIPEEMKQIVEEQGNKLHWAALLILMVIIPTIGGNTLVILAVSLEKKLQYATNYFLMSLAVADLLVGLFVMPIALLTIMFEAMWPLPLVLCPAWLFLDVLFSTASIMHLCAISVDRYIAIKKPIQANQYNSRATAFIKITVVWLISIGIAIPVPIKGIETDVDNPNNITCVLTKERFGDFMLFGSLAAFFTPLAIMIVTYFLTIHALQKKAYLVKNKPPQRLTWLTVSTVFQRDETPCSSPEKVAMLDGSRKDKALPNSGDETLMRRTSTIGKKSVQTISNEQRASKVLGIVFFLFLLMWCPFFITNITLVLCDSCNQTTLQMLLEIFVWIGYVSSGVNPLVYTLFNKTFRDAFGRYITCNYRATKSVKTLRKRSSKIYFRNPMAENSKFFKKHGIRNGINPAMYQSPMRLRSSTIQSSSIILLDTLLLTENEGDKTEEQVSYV
Chain of Sodium-dependent serotonin transporter (Homo sapiens) (P31645 whole entry, looked up): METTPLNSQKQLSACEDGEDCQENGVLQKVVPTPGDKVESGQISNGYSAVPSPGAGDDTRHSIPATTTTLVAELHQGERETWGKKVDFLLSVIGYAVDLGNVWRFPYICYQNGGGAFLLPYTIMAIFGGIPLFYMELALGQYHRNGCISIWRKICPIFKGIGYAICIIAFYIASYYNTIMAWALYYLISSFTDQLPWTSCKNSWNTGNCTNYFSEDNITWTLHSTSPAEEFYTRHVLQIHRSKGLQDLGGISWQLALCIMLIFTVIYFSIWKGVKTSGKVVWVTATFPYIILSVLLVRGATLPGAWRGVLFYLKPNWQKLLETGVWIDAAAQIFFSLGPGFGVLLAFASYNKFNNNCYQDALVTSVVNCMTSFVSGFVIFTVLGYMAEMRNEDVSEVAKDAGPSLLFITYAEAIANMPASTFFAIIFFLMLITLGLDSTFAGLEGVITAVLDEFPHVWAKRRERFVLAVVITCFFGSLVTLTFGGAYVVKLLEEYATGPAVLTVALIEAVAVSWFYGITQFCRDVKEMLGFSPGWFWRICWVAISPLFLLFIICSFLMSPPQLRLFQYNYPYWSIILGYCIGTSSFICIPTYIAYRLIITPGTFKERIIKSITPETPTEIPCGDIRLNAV
Chain of Translocator protein (P30536 whole entry): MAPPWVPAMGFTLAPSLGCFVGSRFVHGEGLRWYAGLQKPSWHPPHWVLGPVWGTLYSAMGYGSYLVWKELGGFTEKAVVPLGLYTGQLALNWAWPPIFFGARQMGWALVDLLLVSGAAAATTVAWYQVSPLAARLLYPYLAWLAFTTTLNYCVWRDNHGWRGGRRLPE

SMILES: COc1cc2c3c(c1OCCOC(C)=O)-c1cc4c(cc1CC3N(C)CC2)OCO4 (stereo unspecified)
Ratio Ke [1]: 0.3

pKi [2]: < 6.05
pKi [3]: < 6.05
pKi [4]: < 6.05
inhibition [5]: < 50%
inhibition [6]: < 50%
inhibition [7]: < 50%
inhibition [8]: < 50%
pKi [9]: < 6.05
pKi [10]: < 6.05
inhibition [11]: < 50%
inhibition [12]: < 50%
inhibition [13]: < 50%
inhibition [14]: < 50%
pKi [15]: < 6.05
inhibition [16]: < 50%
inhibition [17]: < 50%
pKi [18]: < 6.52
pKi [19]: < 6.05
pKi [20]: < 6.05
inhibition [21]: < 50%
Ratio Ke [1]: > 1090
pKi [22]: < 6.05
inhibition [23]: < 50%
inhibition [24]: < 50%
inhibition [25]: < 50%
inhibition [26]: < 50%
inhibition [27]: < 50%
inhibition [28]: < 50%
inhibition [29]: < 50%
inhibition [30]: < 50%
inhibition [31]: < 50%
pKi [32]: < 6.05
pKi [33]: < 6.05
pKi [34]: < 6.05
inhibition [35]: < 50%
inhibition [36]: < 50%
pKi [37]: < 6.05
inhibition [38]: < 50%
inhibition [39]: < 50%
inhibition [40]: < 50%
SMILES: COc1cc2c3c(c1OCc1ccc(Br)cc1)-c1cc4c(cc1CC3N(C)CC2)OCO4 (stereo unspecified)
